# Experiments:
# Format in all cases: functional
# Rattus norvegicus [1] = assay: Antiallergic activity in ip dosed Sprague-Dawley rat assessed as compound required to > 50% inhibition of egg albumin/Bordetulla pertusis antibody-induced passive sensitization treated 5 mins before induction by passive cutaneous anaphylaxis assay
# In short: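 Passive cutaneous anaphylaxis in Sprague-Dawley rats. Intradermal anti-egg-albumin antibody was left for 24 h, then compound was given ip 5 min before iv antigen and Evans blue, with six animals per dose. Initial doses were 25, 10 or 5 mg/kg, then a descending series down to 0.156 mg/kg. MED is the lowest dose giving >50% inhibition of weal area versus untreated rats, p ≤ 0.05 (Student's t test).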
# Rattus norvegicus [2] = assay: Antiallergic activity in ip dosed Sprague-Dawley rat assessed as compound inhibition of egg albumin/Bordetulla pertusis antibody-induced passive sensitization treated 5 mins before induction by passive cutaneous anaphylaxis assay; details: read-out: ID50 (the source's name)
# In short: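 Rat antiserum against egg albumin, raised with Bordetella pertussis as adjuvant, was injected intradermally into the middorsal skin. Sensitization developed for 24 h. Compound was given ip 5 min before iv egg albumin plus Evans blue, at 10 to 0.156 mg/kg with six rats per dose. Blue-weal area was compared with untreated rats as % inhibition. ID50 was reported with 95% confidence limits.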
# Rattus norvegicus [3] = assay: Ratio of DSCG MED to compound MED for antiallergic activity in ip dosed Sprague-Dawley rat assessed as compound inhibition of egg albumin/Bordetulla pertusis antibody-induced passive sensitization treated 5 mins before induction by passive cutaneous anaphylaxis assay
SMILES,MED>50 (Rattus norvegicus [1]) [mg/kg],ED50 (Rattus norvegicus [2]) [mg/kg],Ratio (Rattus norvegicus [3])
COc1ccc2sc3ccc4[nH]c(C(=O)O)cc(=O)c4c3c2c1,>5,–,–
O=C(O)c1cc(=O)c2c(ccc3sc4ccc(F)cc4c32)[nH]1,>5,–,–
O=C(O)c1cc(=O)c2ccc3sc4ccccc4c3c2[nH]1,>10,–,–
O=C(O)c1cc(=O)c2ccc3c(c2[nH]1)-c1ccccc1S3(=O)=O,5,–,–
O=C(O)c1cc(=O)c2ccc3c(c2[nH]1)S(=O)(=O)c1ccccc1-3,>25,–,–
O=C(O)c1cc(=O)c2c(ccc3c4ccccc4sc32)[nH]1,>10,–,–
O=C(O)c1cc(=O)c2c3c(ccc2[nH]1)-c1ccccc1S3(=O)=O,>10,–,–
O=C(O)c1cc(=O)c2cc3c(cc2[nH]1)S(=O)(=O)c1ccccc1-3,2.5,–,–
O=C(O)c1cc(=O)c2c(ccc3sc4ccccc4c32)[nH]1,5,–,–
O=C(O)c1cc(=O)c2c(ccc3sc4ccc(Br)cc4c32)[nH]1,>10,–,–
O=C(O)c1cc(=O)c2c(ccc3sc4ccc(Cl)cc4c32)[nH]1,>10,–,–
Cc1ccc2sc3ccc4[nH]c(C(=O)O)cc(=O)c4c3c2c1,>10,–,–
O=C(O)c1cc(=O)c2c(ccc3sc4c(Cl)cccc4c32)[nH]1,>10,–,–
COc1cccc2c1sc1ccc3[nH]c(C(=O)O)cc(=O)c3c12,>5,–,–
Cc1cccc2c1sc1ccc3[nH]c(C(=O)O)cc(=O)c3c12,>5,–,–
O=C(O)c1cc(=O)c2c(cc(Cl)c3sc4ccccc4c32)[nH]1,>10,–,–
COc1cc2[nH]c(C(=O)O)cc(=O)c2c2c1sc1ccccc12,>10,–,–
O=C(O)c1cc(=O)c2c3c(ccc2[nH]1)S(=O)(=O)c1ccccc1-3,–,1.3,–
O=C(O)c1cc(=O)c2c3c(ccc2[nH]1)S(=O)(=O)c1ccc(Br)cc1-3,>10,–,–
O=C(O)c1cc(=O)c2c3c(ccc2[nH]1)S(=O)(=O)c1ccc(Cl)cc1-3,>10,–,–
Cc1ccc2c(c1)-c1c(ccc3[nH]c(C(=O)O)cc(=O)c13)S2(=O)=O,10,–,–
COc1ccc2c(c1)-c1c(ccc3[nH]c(C(=O)O)cc(=O)c13)S2(=O)=O,2.5,–,–
CCCCCCOc1ccc2c(c1)-c1c(ccc3[nH]c(C(=O)O)cc(=O)c13)S2(=O)=O,>10,–,–

SMILES,MED>50 (Rattus norvegicus [1]) [mg/kg],ED50 (Rattus norvegicus [2]) [mg/kg],Ratio (Rattus norvegicus [3])
O=C(O)c1cc(=O)c2c3c(ccc2[nH]1)S(=O)(=O)c1ccc(F)cc1-3,5,–,–
O=C(O)c1cc(=O)c2c3c(ccc2[nH]1)S(=O)(=O)c1c(Cl)cccc1-3,5,–,–
COc1cccc2c1S(=O)(=O)c1ccc3[nH]c(C(=O)O)cc(=O)c3c1-2,2.5,–,–
Cc1cccc2c1S(=O)(=O)c1ccc3[nH]c(C(=O)O)cc(=O)c3c1-2,2.5,–,–
O=C(O)c1cc(=O)c2c3c(c(Cl)cc2[nH]1)S(=O)(=O)c1ccccc1-3,2.5,–,–
COc1cc2[nH]c(C(=O)O)cc(=O)c2c2c1S(=O)(=O)c1ccccc1-2,1.25,–,–
COc1cc2c(c3c(=O)cc(C(=O)O)[nH]c13)-c1ccccc1S2(=O)=O,1.25,–,–
O=C(O)c1cc(=O)c2c3c(cc(Br)c2[nH]1)S(=O)(=O)c1ccccc1-3,2.5,–,–
O=C(O)c1cc(=O)c2c(ccc3c2c2ccccc2[s+]3[O-])[nH]1 (stereo not drawn),–,0.3,8
O=C(O)c1cc(=O)c2c([nH]1)c(Br)cc1c2c2ccccc2[s+]1[O-] (stereo not drawn),2.5,–,–
O=C(O)c1cc(=O)c2cc3c(cc2[nH]1)-c1ccccc1S3(=O)=O,2.5,–,–
O=C(O)c1cc(=O)c2c(Cl)c3c(cc2[nH]1)-c1ccccc1S3(=O)=O,0.312,–,8
O=C(O)c1cc(=O)c2cc3c(c(Cl)c2[nH]1)-c1ccccc1S3(=O)=O,0.625,–,4
O=C(O)c1cc(=O)c2cc3c(c(Br)c2[nH]1)-c1ccccc1S3(=O)=O,1.25,–,–
O=C(O)c1cc(=O)c2c(Cl)c3c(c(Cl)c2[nH]1)-c1ccccc1S3(=O)=O,1.25,–,–
Cc1c2c(cc3c(=O)cc(C(=O)O)[nH]c13)S(=O)(=O)c1ccccc1-2,1.25,–,–
O=C(O)c1cc(=O)c2cc3sc4ccccc4c3c(Cl)c2[nH]1,>10,–,–
O=C(O)c1cc(=O)c2cc3sc4ccccc4c3c(Br)c2[nH]1,>10,–,–
CSCc1c2[nH]c(C(=O)O)cc(=O)c2cc2sc3ccccc3c12,>5,–,–
O=C(O)c1cc(=O)c2cc3c(cc2[nH]1)c1ccccc1[s+]3[O-] (stereo not drawn),1.25,–,–
O=C(O)c1cc(=O)c2cc3c(c(Cl)c2[nH]1)c1ccccc1[s+]3[O-] (stereo not drawn),1.25,–,–
O=C([O-])c1cc(=O)c2c(OCC(O)COc3cccc4oc(C(=O)[O-])cc(=O)c34)cccc2o1.[Na+].[Na+] [CROMOLYN SODIUM],–,2.6,–
